What was measured:
[1] = Cytotoxicity against human HOG.R5 cells after 4 days; format: cell-based
How it was run: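 GFP-based HOG.R5 reporter cells in microtiter wells treated with compounds without virus, in parallel with HIV-1 IIIB-infected (2.5 ng/mL p24) cultures. After 4 days, viability judged by combined microscopic and fluorometric measurement. CC50 = concentration mediating 50% cytotoxicity.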

[2] = Selectivity index, ratio of CC50 for human HOG.R5 cells to IC50 for HIV1 3B; format: functional
How it was run: (§1)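 GFP reporter HOG.R5 cells in microtiter wells infected with HIV-1 IIIB (2.5 ng/mL p24) with test agent present. Fluorescence read after 4 days. Selectivity index taken as CC50 in uninfected parallel HOG.R5 cultures divided by antiviral IC50.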

[3] = Cytotoxicity against human CEM-SS cells after 6 days by MTS assay; format: cell-based
How it was run: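 CEM-SS cells split 1:2 the day before, then washed and resuspended at (2-3) × 10^4 cells/mL in RPMI 1640 with 10% heat-inactivated FBS, 4 mM L-glutamine, penicillin/streptomycin. Compounds diluted in complete medium, virus omitted (toxicity controls). 6 days at 37 °C, 5% CO2; MTS/PES added (final 317 µg/mL and 50 µM), 4 h further, A490/650. CC50 = 50% cytotoxic concentration.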

[4] = system: Human immunodeficiency virus 1; test: Antiviral activity against HIV1 3B infected in human CEM-SS cells assessed as inhibition of virus-induced cytopathic effect at 2.7 uM after 6 days by MTS assay; format: functional; conditions: Human immunodeficiency virus 1, 3B, 144 h
How it was run: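 CEM-SS cells split 1:2 the day before, then washed and resuspended at (2-3) × 10^4 cells/mL in RPMI 1640 with 10% heat-inactivated FBS, glutamine and antibiotics. Infected with HIV-1 IIIB (~2 ng p24/mL, MOI ~0.4) alongside test agent. Incubated 6 days at 37 °C, 5% CO2. MTS/PES added (final 317 µg/mL and 50 µM) for 4 h. Absorbance read at 490/650 nm and reported as % CPE reduction.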

[5] = system: Human immunodeficiency virus 1; test: Antiviral activity against HIV1 3B infected in human HOG.R5 cells after 4 days; format: functional, organism-based; conditions: Human immunodeficiency virus 1, 3B, HOG.R5, 96 h; how it was run: as §1
[6] = system: HUVEC; test: Cytotoxicity against HUVEC cells; format: functional; conditions: Homo sapiens, read-out: ED50 (the source's name)
[7] = system: Lu1; test: Cytotoxicity against human Lu1 cells; format: functional; conditions: read-out: ED50 (the source's name)
[8] = system: Col2; test: Cytotoxicity against human Col2 cells; format: functional; conditions: read-out: ED50 (the source's name)
[9] = system: KB; test: Cytotoxicity against human KB cells; format: functional; conditions: read-out: ED50 (the source's name)
[10] = system: LNCaP; test: Cytotoxicity against human LNCAP cells; format: functional; conditions: read-out: ED50 (the source's name)
[11] = system: SK-MEL-2; test: Cytotoxicity against human SK-MEL-2 cells; format: functional; conditions: read-out: ED50 (the source's name)
[12] = system: Human immunodeficiency virus 1; test: Antiviral activity against HIV1 3B infected in human CEM-SS cells assessed as inhibition of virus-induced cytopathic effect after 6 days by MTS assay; format: functional; conditions: for EC50: Human immunodeficiency virus 1, 3B, 144 h, read-out: ED50 (the source's name)
How it was run: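 CEM-SS cells split 1:2 the day before, then washed and resuspended at (2-3) × 10^4 cells/mL in RPMI 1640 with 10% heat-inactivated FBS, 4 mM L-glutamine, penicillin/streptomycin. Compounds diluted in complete medium. HIV-1 IIIB added at ~2 ng p24/mL (MOI ~0.4). Incubated 6 days at 37 °C, 5% CO2. MTS/PES added (final 317 µg/mL and 50 µM) for 4 h. Read at 490/650 nm as % CPE reduction; five-concentration dose-response.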

[13] = Selectivity index, ratio of CC50 for human CEM-SS cells to IC50 for HIV1 3B; format: functional
How it was run: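 CEM-SS cells at (2-3) × 10^4 cells/mL in RPMI 1640/10% FBS infected with HIV-1 IIIB (~2 ng p24/mL, MOI ~0.4) in presence of compounds. After 6 days at 37 °C, viability by MTS/PES reduction (4 h, A490/650). ED50 is 50% cytoprotection against viral CPE. SI = CC50 in uninfected parallel cells / ED50.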

[14] = Cytotoxicity against human HOG.R5 cells at 40 ug/ml after 4 days; format: cell-based; conditions: 96 h
How it was run: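 HOG.R5 cultures run in parallel with the infection assay, given identical test-agent concentrations with virus omitted. After 4 days, viability monitored by microscopic and fluorometric measurement and CC50 derived.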

[15] = system: CEM-SS; test: Cytotoxicity against human CEM-SS cells at 40 ug/ml after 6 days by MTS assay; format: cell-based; conditions: 144 h
How it was run: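 Run alongside the CPE assay as uninfected toxicity controls. CEM-SS cells at (2-3) × 10^4 cells/mL in RPMI 1640 with 10% heat-inactivated FBS and 4 mM L-glutamine, plus compound without virus. After 6 days at 37 °C, MTS/PES added (final 317 µg/mL and 50 µM) for 4 h. Absorbance at 490/650 nm gives % viability and CC50.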

| IC50 [5] [µM] | Compound | CC50 at 96 h [1] [µM] | Ratio CC50/IC50 [2] | CC50 at 144 h [3] [µM] | inhibition at 2.7 µM [4] [%] | EC50 [6] [µM] | EC50 [7] [µM] | EC50 [8] [µM] | EC50 [9] [µM] | EC50 [10] [µM] | EC50 [11] [µM] | Activity [12] | EC50 [12] [µM] | Ratio CC50/IC50 [13] | Activity [14] | Activity [15] |
| --- | --- | --- | --- | --- | --- | --- | --- | --- | --- | --- | --- | --- | --- | --- | --- | --- |
| 14.4 | C[C@H]1[C@H](C)CC[C@]2(C(=O)O)CC[C@]3(C)C(=CC[C@@H]4[C@@]5(C)CC[C@H](O)C(C)(C)[C@@H]5CC[C@]43C)[C@H]12 [URSOLIC ACID] | 15.4 | 1 | 21.9 | 22 | – | – | – | – | – | – | – | – | – | – | – |
| 5.6 | C=C(C)[C@@H]1CC[C@]2(C(=O)O)CC[C@]3(C)[C@H](CC[C@@H]4[C@@]5(C)CC[C@H](OC(=O)/C=C/c6ccc(O)cc6)C(C)(C)[C@@H]5CC[C@]43C)[C@@H]12 | 14.3 | 3 | < 1.7 | – | 5.3 | 12.1 | 6.6 | 5.5 | 5.7 | 4.2 | Toxic | – | – | – | – |
| 8 | C=C(C)[C@@H]1CC[C@]2(C(=O)O)CC[C@]3(C)[C@H](CC[C@@H]4[C@@]5(C)CC[C@H](OC(=O)/C=C\c6ccc(O)cc6)C(C)(C)[C@@H]5CC[C@]43C)[C@@H]12 | 15.9 | 2 | < 1.7 | – | 6.8 | 11 | 6 | 4.3 | 3.2 | 3.8 | Toxic | – | – | – | – |
| 0.07 | CCCc1cc(=O)oc2c3c(c4c(c12)OC(C)(C)C=C4)O[C@H](C)[C@@H](C)[C@@H]3O [CALANOLIDE A] | – | – | – | – | – | – | – | – | – | – | – | 0.31 | – | Non-toxic | Non-toxic |
| 0.02 | CC(C)Nc1cccnc1N1CCN(C(=O)c2cc3cc(NS(C)(=O)=O)ccc3[nH]2)CC1.CS(=O)(=O)O [DELAVIRDINE MESYLATE] | – | – | – | – | – | – | – | – | – | – | – | 0.06 | – | Non-toxic | Non-toxic |
| – | Nc1ccn([C@@H]2CS[C@H](CO)O2)c(=O)n1 [LAMIVUDINE] | – | – | – | – | – | – | – | – | – | – | – | 0.36 | – | Non-toxic | Non-toxic |
| 0.09 | Cc1c(O)cccc1C(=O)N[C@@H](CSc1ccccc1)[C@H](O)CN1C[C@H]2CCCC[C@H]2C[C@H]1C(=O)NC(C)(C)C | – | – | – | – | – | – | – | – | – | – | – | 0.03 | – | Non-toxic | Non-toxic |

| Compound | IC50 [5] [µM] | CC50 at 96 h [1] [µM] | Ratio CC50/IC50 [2] | CC50 at 144 h [3] [µM] | inhibition at 2.7 µM [4] [%] | EC50 [6] [µM] | EC50 [7] [µM] | EC50 [8] [µM] | EC50 [9] [µM] | EC50 [10] [µM] | EC50 [11] [µM] | Activity [12] | EC50 [12] [µM] | Ratio CC50/IC50 [13] | Activity [14] | Activity [15] |
| --- | --- | --- | --- | --- | --- | --- | --- | --- | --- | --- | --- | --- | --- | --- | --- | --- |
| C=C(C)[C@@H]1CC[C@]2(C(=O)O)CC[C@]3(C)[C@H](CC[C@@H]4[C@@]5(C)CC[C@H](O)C(C)(C)[C@@H]5CC[C@]43C)[C@@H]12 [BETULINIC ACID] | 3.1 | 16.7 | 5 | 5.9 | – | 28.7 | 40.6 | 43.9 | 35.7 | 27.4 | 1.3 | – | 2 | 3 | – | – |
| C=C(C)[C@@H]1CC[C@]2(C(=O)O)CC[C@]3(C)[C@H](CC[C@@H]4[C@@]5(C)CC[C@H](OC(=O)/C=C\c6ccc(O)c(OC)c6)C(C)(C)[C@@H]5CC[C@]43C)[C@@H]12 | 11.1 | 22.2 | 2 | < 1.6 | – | 6.2 | 15.7 | 7.4 | 5.4 | 5.2 | 3.8 | Toxic | – | – | – | – |
| C=C(C)[C@@H]1CC[C@]2(C(=O)O)CC[C@]3(C)[C@H](CC[C@@H]4[C@@]5(C)CC[C@H](OC(=O)/C=C/c6ccc(O)c(OC)c6)C(C)(C)[C@@H]5CC[C@]43C)[C@@H]12 | 5.1 | 13.4 | 3 | < 1.6 | – | 9.5 | 8.5 | 5.4 | 2.5 | 3.2 | 3.8 | Toxic | – | – | – | – |

From ChEMBL document CHEMBL1148153, “New 3-O-acyl betulinic acids from Strychnos vanprukii Craib” (J Nat Prod, 2004)
